Test results as given in ChEMBL document CHEMBL3232800, “Polyfluorinated bis-styrylbenzenes as amyloid-β plaque binding ligands” (Bioorg Med Chem, 2014).
Activity calls are given as the source filed them. The calls are words filed in the database; no cut-off is given here.

Key:
[1] = Partition coefficient, log P of the compound in methanol-water mixture by HPLC analysis; format: physicochemical
Outline: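 Eluent A was 0.02 M Na2HPO4 phosphate buffer, pH 7.0, and eluent B was 0.25% octanol in methanol. Samples came from 0.5 mg/ml methanol stocks. Values above 7 are not reliably measured.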

[2] = molecular target: T1, Amyloid-beta precursor protein (Homo sapiens, UniProt P05067); test: Binding affinity to beta-amyloid plaque in APP/PS1 transgenic mouse brain at 100 uM by fluorescence microscopic analysis; format: tissue-based
T1 sequence (P05067 whole entry): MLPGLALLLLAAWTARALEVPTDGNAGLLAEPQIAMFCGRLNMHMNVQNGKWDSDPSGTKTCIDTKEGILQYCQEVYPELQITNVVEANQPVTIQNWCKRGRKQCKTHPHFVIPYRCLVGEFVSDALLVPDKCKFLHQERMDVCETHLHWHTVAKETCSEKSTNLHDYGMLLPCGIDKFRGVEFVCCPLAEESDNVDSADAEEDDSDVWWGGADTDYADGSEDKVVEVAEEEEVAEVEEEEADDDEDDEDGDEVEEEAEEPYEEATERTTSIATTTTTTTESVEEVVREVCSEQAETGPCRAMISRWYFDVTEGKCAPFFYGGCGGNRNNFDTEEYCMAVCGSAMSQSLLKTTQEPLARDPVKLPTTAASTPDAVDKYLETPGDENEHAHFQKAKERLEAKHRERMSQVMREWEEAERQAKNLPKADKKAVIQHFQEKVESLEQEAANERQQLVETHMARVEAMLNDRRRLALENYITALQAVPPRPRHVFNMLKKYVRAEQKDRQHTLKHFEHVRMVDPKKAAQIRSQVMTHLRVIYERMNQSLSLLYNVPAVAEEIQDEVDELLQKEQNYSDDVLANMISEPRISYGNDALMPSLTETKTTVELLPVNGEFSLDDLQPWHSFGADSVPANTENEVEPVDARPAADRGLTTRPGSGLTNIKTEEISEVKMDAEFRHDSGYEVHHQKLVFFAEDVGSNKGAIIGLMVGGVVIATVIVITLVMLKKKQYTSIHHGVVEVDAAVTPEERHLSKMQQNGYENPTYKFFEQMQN
Outline: (§1)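 Sections were stained for 10 min in darkness with compound diluted from 3 mM DMSO stocks to 1, 10 or 100 µM in 2:3 PBS/ethanol and sonicated 15 min. Tissue was paraffin sections of Braak IV human AD medial temporal cortex (8 µm), 14-month APP/PS1 mouse brain and age-matched controls. Sections were rinsed, then 0.1% NaOH in 80% ethanol for 2 min. Read by slide-scanner fluorescence with a DAPI cube (Ex 365, Em 445/50 nm) at constant settings; assessment was qualitative.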

[3] = molecular target: T1, Amyloid-beta precursor protein; test: Binding affinity to beta-amyloid plaque in APP/PS1 transgenic mouse brain at 1 uM by fluorescence microscopic analysis; format: tissue-based; outline: as §1
[4] = molecular target: T1, Amyloid-beta precursor protein; test: Binding affinity to beta-amyloid plaque in Alzheimer's disease patient brain at 10 uM by fluorescence microscopic analysis; outline: as §1
[5] = molecular target: T1, Amyloid-beta precursor protein; test: Binding affinity to beta-amyloid plaque in Alzheimer's disease patient brain at 100 uM by fluorescence microscopic analysis; outline: as §1
[6] = molecular target: T1, Amyloid-beta precursor protein; test: Binding affinity to fibrillar amyloid beta (1 to 40) (unknown origin) assessed as fluorescence intensity relative to control
[7] = molecular target: T1, Amyloid-beta precursor protein; test: Binding affinity to fibrillar amyloid beta (1 to 40) (unknown origin) assessed as fluorescence intensity relative to Methoxy-X04
Mus musculus [8] = test: Binding affinity to beta-amyloid plaque in APP/PS1 transgenic mouse brain at 30 umol/kg, iv after 1 day by fluorescence microscopic analysis; format: functional, organism-based
Outline: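 APP/PS1 mice aged 12–14 months, with age-matched wildtype (n = 2 per compound), got an iv dose of 30 µmol/kg from a 0.05 M solution in 1:1 DMSO/Cremophor diluted with PBS to 200 µl. After one day they were perfused with 4% PFA and brains cryoprotected in sucrose/PFA. Brains were cut into 30 µm cryosections and imaged by the same fluorescence slide-scanner set-up.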

[9] = molecular target: T1, Amyloid-beta precursor protein; test: Binding affinity to fibrillar amyloid beta (1 to 40) (unknown origin) at 1.92 mM by [19F]-NMR spectrometric analysis
[10] = molecular target: T1, Amyloid-beta precursor protein; test: Binding affinity to beta-amyloid plaque in APP/PS1 transgenic mouse brain homogenate at 1.92 mM by [19F]-NMR spectrometric analysis; format: tissue-based
Mus musculus [11] = test: Binding affinity to beta-amyloid plaque in APP/PS1 transgenic mouse brain at 30 umol/kg, iv after 24 hrs by [19F]-NMR spectrometric analysis; format: functional, organism-based
[12] = molecular target: T1, Amyloid-beta precursor protein; test: Displacement of [3H]chrysamine G from fibrillar amyloid beta (1 to 40) (unknown origin) after 1 hr by liquid scintillation spectrophotometric analysis
Outline: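 Competition binding was run at room temperature in 1 ml of 150 mM Tris-HCl, 20% ethanol, pH 7.0. Test compound ranged 30 µM to 30 pM (from 3 mM DMSO stocks, sonicated) against 5 nM [3H]chrysamine G and 50 nM synthetic Aβ1-40 fibrils. Nonspecific binding was taken with 1 µM Methoxy-X04.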

[13] = methanol-water mixture, read-out: logP

| SMILES | logP [1, 13] | Activity [2] | Activity [3] | Activity [4] | Activity [5] | fold change (FC) [6] | RFU [7] | Activity (Mus musculus [8]) | Activity [9] | Activity [10] | Activity (Mus musculus [11]) | Ki [12] [nM] | logP ([1]; octanol/water) |
| --- | --- | --- | --- | --- | --- | --- | --- | --- | --- | --- | --- | --- | --- |
| COc1cc(/C=C/c2ccc(OC)c(C(F)(F)F)c2)ccc1/C=C/c1ccc(OC)c(C(F)(F)F)c1 | > 7 | Active | Active | inactive | Active | < 1 | 4 | inactive | – | – | – | – | – |
| COc1cc(/C=C/c2ccc(C(F)(F)F)cc2)ccc1/C=C/c1ccc(C(F)(F)F)cc1 | > 7 | Active | Active | Active | Active | < 1 | 1 | Active | – | – | – | – | – |
| Oc1cc(/C=C/c2ccc(C(F)(F)F)cc2)ccc1/C=C/c1ccc(C(F)(F)F)cc1 | 6.18 | Active | Active | Active | Active | 3.6 | 2 | Active | – | – | – | – | – |
| Oc1ccc(/C=C/c2ccc(/C=C/c3ccc(O)cc3)c(OC(C(F)(F)F)(C(F)(F)F)C(F)(F)F)c2)cc1 | > 7 | Active | Active | Active | Active | 17.8 | 38 | Active | inactive | Active | inactive | 84.5 | – |
| Oc1ccc(/C=C/c2ccc(/C=C/c3ccc(O)cc3)c(OCC(F)(F)F)c2)cc1 | 5.25 | Active | Active | inactive | Active | 4.1 | 7 | Active | – | – | – | 39.3 | – |
| Oc1ccc(/C=C/c2ccc(/C=C/c3ccc(O)cc3)c(OCCCC(F)(F)F)c2)cc1 | 5.79 | – | inactive | inactive | – | 4.3 | 2 | Active | – | – | – | 56.4 | – |
| Oc1cc(/C=C/c2ccc(OC(F)(F)F)cc2)ccc1/C=C/c1ccc(OC(F)(F)F)cc1 | > 7 | Active | Active | Active | Active | 7.4 | 13 | Active | – | – | – | – | – |
| COc1cc(/C=C/c2ccc(C(F)(F)C(F)F)cc2)ccc1/C=C/c1ccc(C(F)(F)C(F)F)cc1 | > 7 | Active | Active | Active | Active | < 1 | 1 | Active | – | – | – | – | – |
| COc1cc(/C=C/c2ccc(O)cc2)c(OC)cc1/C=C/c1ccc(O)cc1 | 5 | – | inactive | inactive | – | – | – | inactive | – | – | – | – | – |
| COc1cc(/C=C/c2ccc(CO)cc2)ccc1/C=C/c1ccc(CO)cc1 | 4.99 | Active | Active | Active | Active | 4.1 | 26 | Active | – | – | – | – | – |
| Oc1ccc(/C=C/c2ccc(/C=C/c3ccc(O)cc3)c(C(F)(F)F)c2)cc1 | 5.64 | Active | Active | inactive | Active | 10.7 | 19 | Active | – | – | – | 244 | – |
| COc1cc(/C=C/c2ccc(OC(F)(F)F)cc2)ccc1/C=C/c1ccc(OC(F)(F)F)cc1 | > 7 | Active | Active | Active | Active | < 1 | 3 | Active | – | – | – | – | – |
| Oc1cc(/C=C/c2ccc(C(F)(F)C(F)F)cc2)ccc1/C=C/c1ccc(C(F)(F)C(F)F)cc1 | > 7 | Active | Active | Active | Active | – | – | Active | – | – | – | – | – |
| COc1cc(/C=C/c2ccc(O)cc2)ccc1/C=C/c1ccc(O)cc1 | – | Active | Active | Active | Active | 9.8 | 100 | Active | – | – | – | 24.2 | 4.84 |
